These results are taken from ChEMBL document CHEMBL1148154, “New secondary metabolites from the marine endophytic fungus Apiospora montagnei” (J Nat Prod, 2004).

Values after ≈ are worked out from the molar mass of the structure shown. Active and inactive are the calls of the source.

The test system of one data set is Microbotryum violaceum. Briefly: Antifungal activity against Microbotryum violaceum at 50 ug/disk by agar diffusion assay. It counts as functional, organism-based. A general note: In agar diffusion tests the substance spreads into inoculated agar from a disc or well.
The test system of the next data set is [Chlorella] fusca. Description: Antialgal activity against 'Chlorella' fusca at 50 ug/disk by agar diffusion assay. The format is functional, organism-based. The conditions noted are these: Scenedesmus fuscus.
The subject of another data set is Priestia megaterium. Description: Antibacterial activity against Bacillus megaterium at 50 ug/disk by agar diffusion assay. The format is functional, organism-based.
The next data set concerns Mycotypha microspora. Description: Antifungal activity against Mycotypha microspora at 50 ug/disk by agar diffusion assay. It counts as functional, organism-based.
For another data set, the system named is Escherichia coli. Description: Antibacterial activity against Escherichia coli at 50 ug/disk by agar diffusion assay. It counts as functional, organism-based.
Data set [1] deals with Aspergillus pseudoglaucus. Briefly: Antifungal activity against Eurotium repens at 50 ug/disk by agar diffusion assay. It counts as functional, organism-based.
The subject of data set [2] is MCF7. Description: Cytotoxicity against human MCF7 cells at 10 ug/ml. It counts as functional, cell-based. In outline:
(§1)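 Human tumour lines were HM02 (gastric adenocarcinoma), HepG2 (hepatocellular carcinoma) and MCF7 (breast adenocarcinoma), run following NCI standards. Read-outs were total growth inhibition (TGI) and LC50, defined as a 50% reduction of the initial cell number, in µg/mL. Single-level testing was done at 10 µg/mL.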

The subject of the next data set is HM02. Description: Cytotoxicity against human HM02 cells at 10 ug/ml. The format is functional, cell-based. In outline: as §1
Data set [3] relates to HepG2. Description: Cytotoxicity against human HepG2 cells at 10 ug/ml. It counts as functional, cell-based. In outline: as §1
The next data set deals with Artemia. Description: Toxicity in brine shrimp. The conditions noted are these: in vivo. The format is organism-based.
For data set [4], the system named is HepG2. Description: Cytotoxicity against human HepG2 cells. The format is functional. In outline: as §1
The test system of data set [5] is MCF7. Briefly: Cytotoxicity against human MCF7 cells. The format is functional. In outline:
as §1

A short description of data set [6]: Cytotoxicity against human HM02 cells. It counts as functional. In a few lines: as §1
The test system of the next data set is P388. Description: Cytotoxicity against mouse P388 cells. It counts as functional. The conditions noted are these: read-out: ED50 (the source's name).
The mark [7] stands for this setting: read-out: LC50 (the source's name).

In the case of `C[C@@H]1C=C[C@@H]2C[C@H](CO)CC[C@H]2[C@@H]1C(=O)O`, the outcome (in the data set on Microbotryum violaceum; in [Chlorella] fusca; with Priestia megaterium; with Mycotypha microspora; with Escherichia coli; in [1]) was inactive.
With `C=C[C@@]1(C)C=C2C(=O)C(O)=C3[C@](C)(C(=O)O)CC[C@@H]4C[C@]34[C@]2(O)C(=O)C1`, the outcome (in the data set on Microbotryum violaceum; in [Chlorella] fusca; with MCF7 [2]; in the data set with HM02; in the data set on Priestia megaterium; in the data set on Mycotypha microspora) was inactive. The result (in the data set on Escherichia coli; in the data set on HepG2 [3]; in data set [1]) was inactive.
Consider `C=C(C(=O)O)C(CCCCCC)C(=O)O` (centres undefined), for which the result (with Microbotryum violaceum; in data set [Chlorella] fusca; with Priestia megaterium; in the data set on Mycotypha microspora; with Escherichia coli; in data set [1]) was inactive.
A word on the GI50: it is the concentration that inhibits growth by half. The low end stands for more potent growth inhibition, the high end for less potent growth inhibition. A word on the TGI: it is the concentration giving total growth inhibition. As to `O=C1C(CO)=C[C@H](O)[C@H]2O[C@@H]12`, the result (in the data set on Microbotryum violaceum; in data set [Chlorella] fusca; in the data set on Priestia megaterium; in the data set with Mycotypha microspora; with Escherichia coli; in data set [1]) was inactive. Moreover, the Activity entry with Artemia was “Toxic”. For the same molecule, the GI50 turned out to be 0.75 µg/mL (≈ 4.8 µM) in the data set on HepG2 [4], 0.8 µg/mL (≈ 5.12 µM) in the data set on MCF7 [5] and 0.7 µg/mL (≈ 4.48 µM) in [6]. The TGI was 4.6 µg/mL (≈ 29.5 µM) in the data set with HepG2 [4], 1.5 µg/mL (≈ 9.61 µM) in the data set on MCF7 [5] and 1 µg/mL (≈ 6.4 µM) in data set [6]. The figures for the CC50 (with HepG2 [4] (setting [7]); in the data set on MCF7 [5] (setting [7]); in data set [6] (setting [7])) were more than 10 µg/mL, 3.6 µg/mL (≈ 23.1 µM) and more than 10 µg/mL, respectively. Further, the EC50 in the data set on P388 amounted to 0.2 µg/mL (≈ 1.28 µM).
Regarding `C=C(C(=O)O)C(CCCCC(C)O)C(=O)OC` (centres undefined), the result (with Microbotryum violaceum; in data set [Chlorella] fusca; in the data set with Priestia megaterium; with Mycotypha microspora; in the data set with Escherichia coli; in [1]) was inactive.
